ZTA DNA inh: counter-screen for EBNA-1 inhibitors: inhibitors of Epstein-Barr virus ZTA. P03206. ZTA-DNA binding, fluorescence polarization. inhibition, % at 11 µM. 0.15% of 320,000 active. AID 2234; in the data active = inhibition above about 33%
EBNA-1 inhibitor: blocks EBNA-1 binding to DNA. 0.34% of 300,000 active. inhibition, % at 14.8 µM. EBNA-1 DNA binding, fluorescence polarization; in the data active = inhibition above about 28%
PfG6PD inh: PfG6PD (Plasmodium falciparum) enzyme inhibition; PfGluPho enzyme, NADPH resazurin-diaphorase fluorescence; inhibition, % at 20 µM; 0.78% of 350,000 active; AID 504690;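 active = inhibition reaching at least a set limit at 20 µM in the primary screen, cut at about 59% in these data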;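 also: 0% = DMSO wells with substrate and 100% = DMSO wells lacking glucose-6-phosphate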
Apaf-1 inh: blocks human Apaf-1 apoptosome activity. inhibition, % at 20 µM. reconstituted apoptosome caspase-3 activity, DEVD-Rh110 fluorescence. O14727. 0.71% of 330,000 active; active = inhibition of at least 40% at 20 µM;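 also: plate controls were DMSO wells for no effect and DEVD-CHO caspase inhibitor wells for full effect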
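System: reconstituted apoptosome with Apaf-1, cytochrome c, caspase-9, procaspase-3, dATP; Signal: Rh110 fluorescence intensity; Schedule: 30 min compound preincubation, 50 min activation, room temperature; Reagent: cytochrome c trigger plus (Z-DEVD)2-Rh110 caspase-3 substrate.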
UBC13 inh: blocks human UBC13 polyubiquitin chain formation. 0.47% of 330,000 active. TR-FRET. inhibition, % at 20 µM. AID 485273; in the data active = inhibition above about 45%, passing the limit was not always enough
PfM18AAP inh: PfM18AAP enzyme inhibition. recombinant PfM18AAP, H-Glu-NHMec fluorogenic cleavage. inhibition, % at 7.35 µM. 1.2% of 290,000 active. AID 1822;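 active = inhibition above the campaign mean inhibition over all tested compounds plus 3 SD, cut at about 28% in these data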;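 also: 0% = plate median of test compound wells and 100% = 2 mM ZnCl2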
Apaf-1 inh conf2: Apaf-1 inhibition, single-dose confirmed. shares compounds with Apaf-1 inh. reconstituted apoptosome, caspase-3 DEVD-Rh110 fluorescence. inhibition, % at 20 µM. 25% of 1,800 active. AID 504614;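 active = mean inhibition of at least 40% at 20 µM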;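 also: plate controls were DMSO wells for no effect and DEVD-CHO caspase inhibitor control wells for full effect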
Rh110 quench: counter-screen for Apaf-1 inhibitors: fluorescence interference. 1,800 tested, under 10 active. activation (fluorescence interference), % at 20 µM. shares compounds with Apaf-1 inh. Rh110 fluorescence interference, quenched caspase reaction;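 active = signal rise of 40% or more at 20 µM, treated as a fluorescence artifact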
Fluor interf inh: shows fluorescence interference in the Apaf-1 inhibitor assay format. fluorescence interference counterscreen, Apaf-1 assay format. 460 tested, under 10 active. AID 588538. IC50, µM. shares compounds with Apaf-1 inh; call rule not given here
Numbers without * were called inactive; . = not tested or not shown. Most compounds without a hit are left out; they make up all but 2.9% or so of the library.

SMILES | ZTA DNA inh | EBNA-1 inhibitor | PfG6PD inh | Apaf-1 inh | UBC13 inh | PfM18AAP inh | Apaf-1 inh conf2 | Rh110 quench | others
O=C(NCCN1CCCC1)c1ccccc1Cl | -12.0 | 2.4 | -14.9 | 4.7 | 9.6 | -19.0 | . | .
COc1cccc(C(c2cccc(OC)c2)c2ccccc2C(=O)O)c1 | . | . | -14.1 | . | . | . | . | .
O=C(O)c1ccc(NC2=C/C(=N/S(=O)(=O)c3ccccc3)c3ccccc3C2=O)cc1 | . | . | 106.9* | 96.0* | -149.1 | 0.1 | 97.5* | -1.4 | Fluor interf inh=>100
C=CCC[C@@H](Cc1ccc(F)cc1)C(=O)OC[C@@H]1CCCN1C(=O)[C@@H](CC=C)CC(=O)N(CCO)Cc1ccccc1 | . | . | 8.2 | 48.2* | 4.2 | . | 23.6 | 16.7
C=CCC[C@@H](Cc1ccc(F)cc1)C(=O)OC[C@H]1CCCN1C(=O)[C@@H](CC=C)CC(=O)N[C@H](CO)Cc1ccccc1 | . | . | 18.7 | 40.1* | 21.3 | . | 34.4 | 6.0
CSc1ccccc1NC(=O)CN(C)CC(=O)Nc1ccccc1F | 0.8 | -2.8 | -1.8 | 1.1 | -15.3 | 2.8 | . | .
Cc1ccc(-c2nnc(CSc3nnc(COc4cccc5ccccc45)n3-c3ccccc3)o2)cc1 | -6.6 | -1.4 | 28.0 | 44.5* | 5.7 | -2.8 | 47.2* | -3.1 | Fluor interf inh=>100
COc1cc(/C=N/NC(=S)Nc2cccc(C(=O)O)c2)ccc1O | 11.5 | 8.1 | 11.5 | 1.9 | 1.0 | 19.9 | . | .
O=c1[nH]c(CN2CCN(c3ccccc3)CC2)nc2scc(-c3ccccc3)c12 | -7.6 | 5.2 | 2.7 | 27.8 | -3.4 | 2.3 | . | .
O=C1C(Cl)=C(NCc2ccco2)C(=O)c2ccccc21 | . | . | -109.4 | . | . | . | . | .
COc1ccc(Br)cc1C1CC(=O)N2CN(Cc3ccccc3)CSC2=C1C#N (stereo unspecified) | 7.5 | 1.9 | 71.5* | 77.9* | -4.9 | 21.9 | 19.6 | 0.0
COc1ccc(C(=O)/C=C(\C)NCc2ccc3c(c2)OCO3)cc1 | 0.4 | -2.6 | -18.7 | 14.0 | 0.9 | 23.3 | . | .
CC1(C)Cc2c(sc3ncn(N)c(=N)c23)CO1 | 0.4 | -5.6 | -2.0 | 8.4 | -6.6 | 2.5 | . | .
Cc1c(C(=O)NC2CCCCC2C)oc2ccccc12 (stereo unspecified) | 12.2 | 0.3 | 8.0 | 13.1 | -4.8 | 0.7 | . | .
O=C(Nc1ccc(-c2cccc(F)c2)cc1)C1CCCN(Cc2ccccn2)C1 (stereo unspecified) | -3.5 | -4.1 | 8.6 | 40.1* | 8.9 | 4.0 | 14.5 | -0.2
CCOc1ccc(C(C(=O)NCC2CCCO2)N(C(=O)c2snc(C(N)=O)c2N)c2ccc(F)cc2)cc1 (stereo unspecified) | -1.1 | 2.0 | 6.8 | 20.5 | 17.1 | 0.1 | . | .
Fc1ccc(N2CCN(c3nc(CN4CCOCC4)nc4scc(-c5ccccc5)c34)CC2)cc1 | 5.3 | -10.9 | 16.6 | 41.4* | -1.3 | 1.8 | 17.1 | 4.0
Cc1cc(C)c(S(=O)(=O)/N=C2\C=C(Nc3ccc(C(=O)O)cc3)C(=O)c3ccccc32)c(C)c1 | 5.3 | -13.4 | 56.7 | 88.7* | -133.9 | -3.6 | 91.6* | 18.0 | Fluor interf inh=>100
O=C(NCCc1ccccc1)C1CCC(=O)N(Cc2cccc(C(F)(F)F)c2)C1 (stereo unspecified) | . | . | -0.4 | 3.6 | -11.6 | -5.4 | . | .
C[C@H](CO)N1C[C@H](C)[C@H](CN(C)Cc2cccc(F)c2)Oc2ncc(Br)cc2C1=O | . | . | 3.5 | . | . | . | . | .
CN(CC(=O)NCc1ccccc1)CC(=O)Nc1ccc(Cl)c(C(F)(F)F)c1 | -1.0 | . | 16.3 | 52.7* | 38.2 | . | 37.2 | 9.2
CCOc1ccc2noc3c2c1C(=O)c1ccccc1-3 | 2.0 | -9.8 | -29.8 | 76.0* | -130.1 | -4.3 | 56.3* | -20.3
CC1=NN(c2ccc(C)cc2C)C(=O)C1C(c1ccccc1O)C1C(=O)N(c2ccc(C)cc2C)N=C1C (stereo unspecified) | -10.2 | -9.1 | -39.3 | 96.9* | -17.8 | 6.4 | 23.4 | -2.1
Cc1ccc(-n2c(SCC(=O)Nc3cc(C)on3)nc3c([nH]c4ccccc43)c2=O)cc1 | -9.3 | 17.6 | 11.1 | 53.6* | -4.5 | 4.5 | 14.1 | -4.6
O=C(Cn1ncc2c([nH]c3ccccc32)c1=O)N1CCOCC1 | -7.6 | -4.4 | 16.1 | 4.5 | -7.6 | -4.2 | . | .
SMILES | ZTA DNA inh | EBNA-1 inhibitor | PfG6PD inh | Apaf-1 inh | UBC13 inh | PfM18AAP inh | Apaf-1 inh conf2 | Rh110 quench | others
CN(C)CCCNC(=O)C[C@H]1C[C@H](C(=O)N2CCOCC2)[C@@]2(CCC3CCCC3)c3[nH]c4cc(-c5ccco5)ccc4c3CCN2C1=O | . | . | 3.3 | 67.5* | . | . | 27.8 | 2.9
C/C(=C\C(=S)Nc1ccccc1)Nc1ccc2ccccc2c1 | 12.6 | -0.9 | 18.8 | 41.2* | 2.1 | 15.0 | 15.5 | 4.3
Cc1ccc(NC(=O)CN2C(=O)N/C(=C/c3cc(C)n(-c4ccc(C(=O)O)cc4)c3C)C2=O)cc1 | . | . | -11.9 | . | . | 8.5 | . | .
COc1ccc(OC)c2c1cc(C(=O)N[C@H](C(=O)N1CCC[C@H]1C(=O)O)C(C)C)n2C | -4.9 | 3.9 | -13.8 | 52.1* | -11.6 | 7.5 | 26.3 | 3.7
CC(Oc1cccc(Cl)c1)C(=O)Nc1cc(S(=O)(=O)N2CCOCC2)ccc1N1CCCCC1 (stereo unspecified) | -10.8 | 1.4 | 14.8 | 47.7* | 21.5 | . | 43.5* | 3.2 | Fluor interf inh=>100
O=C1c2ccccc2-c2nnc(-c3ccc(F)cc3)cc21 | 7.7 | 4.6 | 15.2 | 78.2* | -56.1 | -2.8 | 9.1 | 2.3
COC(=O)NC1CC2C=CC1C1C=CC21 (stereo unspecified) | . | . | 10.0 | . | . | . | . | .
CC(C)C[C@@H](C(=O)NC1CCN(Cc2ccccc2)CC1)N1C(=O)N2CCc3c([nH]c4ccccc34)[C@@]2(C)C1=O | 1.4 | 0.3 | 7.9 | 44.6* | 34.9 | 12.5 | 17.2 | -1.4
COc1ccc(/C=N/Nc2cc(N3CCCC3)nc(N3CCCC3)n2)cc1 | 13.6 | 8.2 | 28.8 | 93.4* | -11.7 | 11.7 | 96.3* | 5.2 | Fluor interf inh=>100
Clc1ccc(CSc2ncn[nH]2)cc1 | -7.0 | 0.3 | -5.5 | 11.0 | 4.1 | 19.0 | . | .
O=C1C(=O)c2ccc(-c3ccccc3)cc2-c2ccccc21 | 6.5 | -6.0 | 53.4 | 98.1* | -49.5 | 0.5 | 99.7* | 7.6 | Fluor interf inh=>100
O=C(N/N=C/c1ccccn1)c1cc(-c2ccc3ccccc3c2)n[nH]1 | 2.8 | -5.8 | 2.0 | 14.7 | 16.5 | -1.8 | . | .
C[C@@]12CCC[C@@](C)(C(=O)O)C1CC[C@@]13C[C@@H](NCc4ccccc4)[C@@](C)(CCC12)C3 (stereo partly specified) | -8.0 | . | -8.4 | 7.7 | 10.8 | . | . | .
O=C(CCC(=O)N1CCN(S(=O)(=O)c2ccc([N+](=O)[O-])cc2)CC1)N1CCOCC1 | . | . | -3.3 | 3.1 | -18.9 | . | . | .
COCCC(=O)NNS(=O)(=O)c1ccc(Cl)cc1 | -2.1 | 9.0 | -8.3 | -6.9 | 7.1 | -15.8 | . | .
COc1ccc(C(=O)OCN2C(=O)c3ccccc3C2=O)cc1 | -17.2 | -14.2 | 6.3 | 6.9 | 2.0 | -1.3 | . | .

Bioassay records from PubChem BioAssay.
